The values that follow come from ChEMBL document CHEMBL4145586, “Hinduchelins A-D, Noncytotoxic Catechol Derivatives from Streptoalloteichus hindustanus” (J Nat Prod, 2018).

Activity calls are given as the source filed them. The rule behind the calls is not given here.

The first data set relates to MCF7. The experiment in a line: Cytotoxicity against human MCF7 cells assessed as effect on cell viability at 50 uM after 48 hrs by MTT assay. The settings on record: mcf7, 48 h. It counts as cell-based. On the technique in general: Tetrazolium assays rely on reduction of a dye to a coloured formazan, in cell work by metabolically active cells.
As for `COc1cccc(-c2nc(C(=O)NCCc3ccccc3O)c(C)o2)c1OC`, the Activity entry is listed as “Non-Toxic”.

`COc1cccc(-c2nc(C(=O)NC[C@@H](O)c3ccccc3)c(C)o2)c1OC`: the Activity entry was “Non-Toxic”.

As for `COc1cccc(-c2nc(C(=O)NCCc3ccccc3)c(C)o2)c1O`, the Activity entry is reported as “Non-Toxic”.

As to `COc1cccc(-c2nc(C(=O)NCCc3ccccc3O)c(C)o2)c1O`, the Activity entry was “Non-Toxic”.

Another data set relates to A549. The experiment in a line: Cytotoxicity against human A549 cells assessed as effect on cell viability at 50 uM after 48 hrs by MTT assay. The data set is classed as cell-based. Particulars: a549, 48 h.
Regarding `COc1cccc(-c2nc(C(=O)NCCc3ccccc3O)c(C)o2)c1OC`, the Activity result was “Non-Toxic”.

With `COc1cccc(-c2nc(C(=O)NC[C@@H](O)c3ccccc3)c(C)o2)c1OC`, the Activity entry is “Non-Toxic”.

As for `COc1cccc(-c2nc(C(=O)NCCc3ccccc3)c(C)o2)c1O`, the Activity result is recorded as “Non-Toxic”.

Turning to `COc1cccc(-c2nc(C(=O)NCCc3ccccc3O)c(C)o2)c1O`, the Activity entry is “Non-Toxic”.

In a further data set the test system is HL-60. Kind of data set: Cytotoxicity against human HL60 cells assessed as effect on cell viability at 50 uM after 48 hrs by MTT assay. The data set is classed as cell-based. The settings on record: hl-60, 48 h.
With `COc1cccc(-c2nc(C(=O)NCCc3ccccc3O)c(C)o2)c1OC`, the Activity result is “Non-Toxic”.

As for `COc1cccc(-c2nc(C(=O)NC[C@@H](O)c3ccccc3)c(C)o2)c1OC`, the Activity result is reported as “Non-Toxic”.

Take `COc1cccc(-c2nc(C(=O)NCCc3ccccc3)c(C)o2)c1O`: the Activity entry is on record as “Non-Toxic”.

For `COc1cccc(-c2nc(C(=O)NCCc3ccccc3O)c(C)o2)c1O`, the Activity entry is “Non-Toxic”.

Test system in a further data set: not listed separately
Kind of data set: Metal chelating activity assessed as iron-compound complex formation by measuring increase in pyoverdine production in Pseudomonas aeruginosa PAO1 at 50 uM by fluorescence assay.
Details: not given
Summed up: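 PAO1 grown overnight in LB broth at 37 °C with shaking, then diluted to OD600 0.02 in ABTGC medium. Pyoverdine fluorescence was read on a plate reader, normalized to OD600 and reported as relative fluorescence units.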
As for `COc1cccc(-c2nc(C(=O)NCCc3ccccc3)c(C)o2)c1O`, the outcome was Active.

The next data set relates to SW480. Kind of data set: Cytotoxicity against human SW480 cells assessed as effect on cell viability at 50 uM after 48 hrs by MTT assay. The data set is classed as cell-based. Particulars: sw480, 48 h.
As to `COc1cccc(-c2nc(C(=O)NCCc3ccccc3O)c(C)o2)c1OC`, the Activity entry is reported as “Non-Toxic”.

Take `COc1cccc(-c2nc(C(=O)NC[C@@H](O)c3ccccc3)c(C)o2)c1OC`: the Activity result was “Non-Toxic”.

Regarding `COc1cccc(-c2nc(C(=O)NCCc3ccccc3)c(C)o2)c1O`, the Activity entry is “Non-Toxic”.

For the compound `COc1cccc(-c2nc(C(=O)NCCc3ccccc3O)c(C)o2)c1O`, the Activity result is reported as “Non-Toxic”.

The next data set relates to SMMC-7721. The experiment in a line: Cytotoxicity against human SMMC7721 cells assessed as effect on cell viability at 50 uM after 48 hrs by MTT assay. The data set is classed as cell-based. Particulars: smmc-7721, 48 h.
Take `COc1cccc(-c2nc(C(=O)NCCc3ccccc3O)c(C)o2)c1OC`: the Activity entry is listed as “Non-Toxic”.

For `COc1cccc(-c2nc(C(=O)NC[C@@H](O)c3ccccc3)c(C)o2)c1OC`, the Activity entry was “Non-Toxic”.

`COc1cccc(-c2nc(C(=O)NCCc3ccccc3)c(C)o2)c1O`: the Activity entry is given as “Non-Toxic”.

Take `COc1cccc(-c2nc(C(=O)NCCc3ccccc3O)c(C)o2)c1O`: the Activity result is listed as “Non-Toxic”.
